Values after ≈ are worked out from the molar mass of the structure shown. Values joined by “and” are separate entries in the source; they are usually repeats but may differ in a detail not shown here. Identical values can stand only once. Like-named read-outs stand apart in the source and are kept apart here.

We go through six compounds from article PMC9670593 (Journal of Molecular Liquids, 2022).

One data set relates to Escherichia coli. To be noted: cited from earlier work.
Data set [1] relates to Escherichia coli (ATCC: 25922). Briefly: Antibacterial agar disc diffusion. The conditions noted are these: for zone of inhibition at 100 µg/mL: Escherichia coli, read-out: Inhibition zones (mm); for Activity index (%): relative to ampicillin; for Inhibition zones (mm): 5-mm discs, 100 μg/mL. The class given is cell-based. An outline of the steps: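 E. coli ATCC 25922 grown on Mueller–Hinton agar, 18–24 h at 35 °C. Inoculum adjusted to McFarland 0.5 (1.5x 10^8 CFU/mL) and swabbed as a lawn on Mueller–Hinton plates. Test compounds were stocked at 20 mg in 1 mL DMSO, and 5-mm paper discs were loaded with 100 μg/mL. Inhibition zone diameter was measured against ampicillin as standard, with DMSO as negative control. Assayed twice.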

For data set [2], the system named is Escherichia coli (ATCC: 25922). Description: Antibacterial minimal inhibitory concentration. Format: cell-based. To be noted: 24 h; for Minimum Inhibition concentration (MIC): E. coli. In outline:
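Test compounds were stocked at 20 mg/mL in DMSO. Ampicillin was run as standard drug and DMSO as negative control. MIC reported in μM.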

Data set [3] has as its system HEK293: human embryonic kidney cells. Description: Cytotoxicity MTT assay, HEK293 normal cells. Format: cell-based. To be noted: for IC50 HEK293: MTT, normal cell line, means ± SD, n = 3. In outline: (§1)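 Cells were kept in DMEM with 0.2 % sodium bicarbonate and 10 % FBS at 37 °C, 5 % CO2, humidified. Only batches above 98 % trypan-blue viability were used. 10,000 cells/well adhered 24 h before treatment. MTT (5 mg/ml PBS stock, 10 μl per 100 μl) was added for 4 h, formazan dissolved in DMSO and read at 550 nm. Background-corrected survival = ODt/ODc ×100 versus untreated controls; IC50 taken from dose–response curves; cisplatin reference.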

The test system of data set [4] is HELA: cancerous cervical tumor cells. Briefly: Cytotoxicity MTT assay, HELA. The class given is cell-based, human. To be noted: for IC50: read-out: IC50 HELA; for IC50 HELA: means ± SD, n = 3; for cytotoxic activity class, HELA: class by IC50 (µg/mL). In outline:
as §1
Background: Tetrazolium assays rely on reduction of a dye to a coloured formazan, in cell work by metabolically active cells.

Data set [5] relates to MCF-7: a human breast cancer cell line. Briefly: Cytotoxicity MTT assay, MCF-7. The class given is cell-based. The conditions noted are these: for IC50: read-out: IC50 MCF-7; for IC50 MCF-7: means ± SD, n = 3. An outline of the steps: as §1
The nature of data set [6]: Formation stability constant of the complexes. Format: physicochemical. To be noted: metal:ligand 1:2.
In data set [7] the target is Human serum albumin (HSA) (Homo sapiens, UniProt P02768). Briefly: HSA binding, fluorescence quenching titration. To be noted: slope of Fo/F vs [metal complex]. An outline of the steps: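 HSA concentration fixed spectrophotometrically at 278 nm using ε 35,219 M−1cm−1 (1 cm quartz). Increasing amounts of metal complex were titrated into constant HSA. Tryptophan fluorescence was excited at 280 nm and emission recorded over 300–400 nm. KSV was taken as the slope of the Stern–Volmer plot Fo/F versus [complex].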
Chain of Human serum albumin (HSA) (P02768 25-609): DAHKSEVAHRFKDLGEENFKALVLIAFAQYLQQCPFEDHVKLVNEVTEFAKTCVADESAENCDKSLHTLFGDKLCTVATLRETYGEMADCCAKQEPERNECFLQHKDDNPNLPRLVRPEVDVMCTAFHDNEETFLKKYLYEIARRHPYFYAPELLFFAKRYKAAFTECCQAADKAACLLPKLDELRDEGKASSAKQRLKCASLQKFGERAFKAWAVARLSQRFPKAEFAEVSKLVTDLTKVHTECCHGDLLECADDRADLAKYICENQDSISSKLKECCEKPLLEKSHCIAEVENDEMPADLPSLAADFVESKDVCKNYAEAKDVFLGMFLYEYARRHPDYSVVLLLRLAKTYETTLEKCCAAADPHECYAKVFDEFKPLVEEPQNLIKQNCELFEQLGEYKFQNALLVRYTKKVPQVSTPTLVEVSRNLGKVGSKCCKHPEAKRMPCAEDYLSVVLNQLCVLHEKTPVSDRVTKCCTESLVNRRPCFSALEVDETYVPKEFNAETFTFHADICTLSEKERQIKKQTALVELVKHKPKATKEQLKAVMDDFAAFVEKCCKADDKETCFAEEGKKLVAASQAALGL

With `O=[N+]([O-])[O-].[Ag+]` [AgNO3], in the data set on Escherichia coli, the “concentration showing complete inhibition of Escherichia coli” value is > 8.5 µM. For the same compound, in the data set on Escherichia coli (practical value for more than 24 h), the “reported growth-inhibiting concentration toward Escherichia coli” value is 6.5 µM.
For the compound `CC1(C)S[C@@H]2[C@H](NC(=O)[C@H](N)c3ccccc3)C(=O)N2[C@H]1C(=O)O` [Ampicillin, reference compound], in data set [1], the zone of inhibition at 100 µg/mL is 33 mm and the “Activity index (%)” value came to 100%.
Consider `CC(=O)Oc1ccccc1C(=O)Nc1ncc([N+](=O)[O-])s1` [Free NTZ, 2-(acetyloxy)-N-(5-nitro-2-thiazolyl) benzamide, reference compound], for which the zone of inhibition at 100 µg/mL in data set [1] came out at 8 mm. The “Activity index (%)” value in data set [1] was 24%. The MIC in data set [2] (Escherichia coli, read-out: Minimum Inhibition concentration (MIC)) worked out at 105 µM (≈ 32.3 µg/mL). Besides, the IC50 in data set [3] (Homo sapiens, HEK293, read-out: IC50 HEK293) is 1050 ± 10 µg/mL (≈ 3.42 mM); in data set [4] (Homo sapiens, HeLa), 78 µg/mL and 254 µM; in data set [5] (Homo sapiens, MCF7a), 62 µg/mL and 202 µM.
Take [Ag(NTZ)2]NO3 [NTZ-Ag(I)]: in data set [1], the “Inhibition zones (mm)” value is listed as 28 mm and the “Activity index (%)” value worked out at 85%. Besides, the “formation stability constant for the complexes” value (“formation stability constant” below) in data set [6] is 4.22 × 10^5. In addition, in data set [2], the “Minimum Inhibition concentration (MIC)” value is 5.5 µM. Moreover, the “IC50 HEK293” value in data set [3] stood at 660 ± 3 µg/mL. In data set [4] (MTT), the “IC50 HELA” value worked out at 45 ± 2 µg/mL and the IC50 came to 58.7 µM. Moreover, in data set [5] (MTT), the “IC50 MCF-7” value came to 39 ± 4 µg/mL and the IC50 was determined as 50.8 µM. The “fluorescence constant (Kvs; Stern-Volmer quenching constant KSV) with HSA” value (“fluorescence constant” below) in data set [7] is 3e+06 M⁻¹.
Consider [Au(NTZ)2]Cl3 [NTZ-Au(III)], for which, in data set [1], the “Inhibition zones (mm)” value is listed as 12 mm and the “Activity index (%)” value was determined as 37%. Besides, the “formation stability constant” value in data set [6] is reported as 17.92 × 10^5. For the same compound, the “Minimum Inhibition concentration (MIC)” value in data set [2] is 27.5 µM. For the same compound, in data set [3], the “IC50 HEK293” value is 675 ± 5 µg/mL. Also, in data set [4] (MTT), the “IC50 HELA” value was determined as 8.9 ± 4 µg/mL and the IC50 turned out to be 9.7 µM. For the same compound, the “cytotoxic activity class, HELA” value in data set [4] is “very strong (1–10 (very strong))”. Besides, in data set [5] (MTT), the “IC50 MCF-7” value was 25 ± 5 µg/mL and the IC50 amounted to 27.3 µM. Also, in data set [5] (class by IC50 (µg/mL)), the “cytotoxic activity class, MCF-7” value was “Moderate”. Moreover, in data set [7], the “fluorescence constant” value turned out to be 7e+06 M⁻¹.
Consider [Ru(NTZ)2Cl2]Cl [NTZ-Ru(III)], for which, in data set [1], the “Inhibition zones (mm)” value is 20 mm and the “Activity index (%)” value turned out to be 61%. For the same compound, the “formation stability constant” value in data set [6] is reported as 34.37 × 10^5. Moreover, the “Minimum Inhibition concentration (MIC)” value in data set [2] came to 7.5 µM. Besides, the “IC50 HEK293” value in data set [3] worked out at 265 ± 5 µg/mL. Moreover, in data set [4] (MTT), the “IC50 HELA” value is recorded as 6.5 ± 3 µg/mL and the IC50 worked out at 7.9 µM. The “cytotoxic activity class, HELA” value in data set [4] is reported as “very strong (1–10 (very strong))”. Also, in data set [5] (MTT), the “IC50 MCF-7” value amounted to 10.5 ± 2 µg/mL and the IC50 amounted to 12.8 µM. Also, the “fluorescence constant” value in data set [7] worked out at 4e+06 M⁻¹.

As a reminder, the IC50 is the concentration needed to halve the response being measured.
